From the EternaBench riboswitch data

Test system: MS2 coat protein
Assay: apparent Kd, MS2 coat protein; higher = weaker binding; RNA-MaP array; FMN 200 µM where present
Method in brief: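 Stalled E. coli RNA polymerase transcribed the designs on Illumina sequencing-chip clusters. SNAP-549-labelled MS2 coat protein was titrated from 0.7 or 1.5 nM, doubling to 3 µM, without and then with constant ligand, in 100 mM Tris-HCl pH 7.5, 80 mM KCl, 4 mM MgCl2, BSA, DTT, yeast tRNA and Tween-20. Per-cluster binding curves were fitted to green signal normalised to red-channel RNA signal and control-cluster median Fmax. The apparent Kd is the median of the filtered fits.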

[1] = designed as: OFF switch for flavin mononucleotide, no ligand
[2] = ligand present: flavin mononucleotide, designed as: OFF switch for flavin mononucleotide
[3] = designed as: ON switch for flavin mononucleotide, no ligand
[4] = ligand present: flavin mononucleotide, designed as: ON switch for flavin mononucleotide

Sequence: CCAGAGGAGUAGGAUAUAGGCCGCCAUCGGCGCCUAGAAGGGCUCACAUGAGGAUCACCCAUGUGAUGUUAGUU
- apparent Kd [1]: 17.5 nM
- apparent Kd [2]: 20 nM

Sequence: CCAGAUAUGUGAGGAUAUAGAGUGGAAUACACUCUAGAAGGUAUGUGAAAACAUGAGGAUCACCCAUGUCAUUGAUUAUCUGGA
- apparent Kd [3]: 26 nM
- apparent Kd [4]: 27.5 nM

Sequence: CCAGCGCGUGUGAGGAUAUGCUGGUCCUUGGAUCAGCAGAAGGCACAUGAGGAUCACCCAUGUGAGUGCGUUGG
- apparent Kd [1]: 15.7 nM
- apparent Kd [2]: 47.2 nM

Sequence: CCAGCGUAUGUGAGGAUAUGCUGGUCCUUGGAUCAGCAGAAGGCACAUGAGGAUCACCCAUGUAGAGACGUUGG
- apparent Kd [1]: 27 nM
- apparent Kd [2]: 29.8 nM

Sequence: CCAGGCUGUGUGAGGAUAUGCUGGUCCUUGGAUCAGCAGAAGGCACAUGAGGAUCACCCAUGUGAGGAGCUUGG
- apparent Kd [1]: 20.2 nM
- apparent Kd [2]: 98.8 nM

Sequence: CCAUAACAUGAGGAUCACCCAUGUCGACUAAAUCAAGGAUAUGGGAACGCGCAAGCAAAACCAGAAGGUGAGGUCC
- apparent Kd [3]: 255 nM
- apparent Kd [4]: 236 nM

Sequence: CCAUCGAGUGUGAGGAUAUGCUGGUCCUUGGAUCAGCAGAAGGCACAUGAGGAUCACCCAUGUGGAGACGGUGG
- apparent Kd [1]: 60.1 nM
- apparent Kd [2]: 286 nM

Sequence: CCAUCGAGUGUGAGGAUAUGCUGGUCCUUGGAUCAGCAGAAGGCACAUGAGGAUCACCCAUGUGGAUACGGUGG
- apparent Kd [1]: 31 nM
- apparent Kd [2]: 235 nM

Sequence: CCAUGACAAAGUCAUGGAUAACGAACAUGAGGAUCACCCAUGUAGGAUAUGCUACUCAAAGAGUAGCAGAAGGACAUGUGCCUU
- apparent Kd [1]: 36.1 nM
- apparent Kd [2]: 263 nM

Sequence: CCAUUCAGAGGAUAUGCGCAUAGAUAAGACUUUUUUUCUUAACAUGAGGAUCACCCAUGUAGAAGGCUGUAACC
- apparent Kd [1]: 19.7 nM
- apparent Kd [2]: 18.6 nM

Sequence: CCCACGAAAGUCGAACGAUGUACGAGAAGGACAAUAACAUGACAUGAGGAUCACCCAUGUGCCAUGUAGGAUAUCGUACAUGGG
- apparent Kd [1]: 8.55 nM
- apparent Kd [2]: 8.17 nM

Sequence: CCCACGCAUGAGAAGGGACAGGCGUGCAAUUCGACAUGAGGAUCACCCAUGUCAGGAUAUCAGUUAAGGUGGGCAGAACCAAUG
- apparent Kd [1]: 16.9 nM
- apparent Kd [2]: 76.7 nM

Sequence: CCCGAGUUAGGAUAUCGGACCGGUCCGCGCGGACUGGCAAUUGAGAAGGAACAUGAGGAUCACCCAUGUGAGUA
- apparent Kd [1]: 25.5 nM
- apparent Kd [2]: 52.3 nM

Sequence: CCCGGGUUUGUGAGGAUAUGCCCGGGUAAACCCGGGUAGAAGGCACAUGAGGAUCACCCAUGUAAGGGCCCGGG
- apparent Kd [1]: 16.7 nM
- apparent Kd [2]: 17 nM

Sequence: CCCUACGUUUCGUAGCAGUGUCAUCGAGAAGGCCCUGACAUGAGGAUCACCCAUGUUGUUACAUGGGAGGAUAUCGAUGAUCCC
- apparent Kd [3]: 18.6 nM
- apparent Kd [4]: 5.47 nM

Sequence: CCCUCAACAUGAGGAUCACCCAUGUAGGAUAUCGCUAUUGUAAUCAUGAAACAUGAUUACAAUAGCGAGAAGGACAUAUGUAAA
- apparent Kd [1]: 27.4 nM
- apparent Kd [2]: 140 nM

Sequence: CCCUCAACAUGAGGAUCACCCAUGUAGGAUAUCGCUAUUGUAAUCAUGAAACAUGAUUACAAUAGCGAGAAGGACAUAUGUCCC
- apparent Kd [1]: 13.8 nM
- apparent Kd [2]: 15.3 nM

Sequence: CCCUCACAUGAGGAUCACCCAUGUCAGGAUAUUCAAAGCGCAAAUGCGCCAAAUGCAGGAAGAAGGGACGUGCC
- apparent Kd [1]: 15.1 nM
- apparent Kd [2]: 20.5 nM

Sequence: CCCUGAGACUGGUUAAUUGGCUGAUAGGAUAUCCUCGGACAUGAGGAUCACCCAUGUUAACUAUUGGAGAAGGGUCAGCGAAAG
- apparent Kd [3]: 445 nM
- apparent Kd [4]: 181 nM

Sequence: CCCUUUAGAGGAUAUACAUGAGGAUCACCCAUGUCUUGGGUCCGGCCUGAUCUGGUACGUAGAAGGCUGUUGGU
- apparent Kd [1]: 187 nM
- apparent Kd [2]: 158 nM

Sequence: CCGAAUAAGCAGGAUAUCGAAUCGGAGACGAUUCGAGAAGGGUUAACAUGAGGAUCACCCAUGUUCCUUAACGG
- apparent Kd [1]: 19.1 nM
- apparent Kd [2]: 20.8 nM

Sequence: CCGAAUAUGCAGGAUAUCGUAUCGGAAACGAUACGAGAAGGGCAAACAUGAGGAUCACCCAUGUUCCUUAACGG
- apparent Kd [1]: 18.6 nM
- apparent Kd [2]: 20.2 nM

Sequence: CCGACGAAAGUCGAACGAUGUAGCAGAAGGACAUGAGGAUCACCCAUGUCAGCUGUAACAGCCAUGUAGGAUAUGCUACAUCGU
- apparent Kd [1]: 4.28 nM
- apparent Kd [2]: 5.85 nM

Sequence: CCGCAAAUGGAGGAUAUCGUAUCGGAUACGAUACGAGAAGGCUAUACAUGAGGAUCACCCAUGUGUCCUAGCGG
- apparent Kd [1]: 13.5 nM
- apparent Kd [2]: 18.3 nM

Sequence: CCGCAGUGUCUUCAGAAGACAUGAGGAUCACCCAUGUACCAGGAGGAUAUAGUGCGCUUUCCGCGCUAGAAGGCUUGGAUAUAG
- apparent Kd [1]: 115 nM
- apparent Kd [2]: 70.8 nM

Sequence: CCGCAUAUGGAGGAUAUCGUAUCGGAAACGAUACGAGAAGGCUAAACAUGAGGAUCACCCAUGUUCCUUAACGG
- apparent Kd [1]: 18.1 nM
- apparent Kd [2]: 18.1 nM

Sequence: CCGCGCAUAGGAUAUUAAUCUCACGACAUGAGGAUCACCCAUGUAACUCUGUGUGCGAUCUAAGAAGGGUGGGCUU
- apparent Kd [1]: 28.8 nM
- apparent Kd [2]: 24 nM

Sequence: CCGGAAACGGGUAGCUGACAUGAGGAUCACCCAUGUGAAUCACAGGAUAUGGAUCCUAAUUGGAUCCAGAAGGGUGUCAGCUAC
- apparent Kd [3]: 1020 nM
- apparent Kd [4]: 125 nM

Sequence: CCGGAAAUGAAGGAUAUAGGCGUCGAUAGACUCCUAGAAGGUCAUACAUGAGGAUCACCCAUGUGUCCUACCGG
- apparent Kd [1]: 16.5 nM
- apparent Kd [2]: 29.8 nM

Sequence: CCGGAAGGUUAGGAUAUGCUUCCACAUAUCUAAGCAGAAGGAACCACAUGAGGAUCACCCAUGUUUAUGGGCCG
- apparent Kd [1]: 262 nM
- apparent Kd [2]: 261 nM

Sequence: CCGGAAGUACAGGAUAUCGUAUCGGAAACGAUACGAGAAGGGUAUACAUGAGGAUCACCCAUGUGUCCUACCGG
- apparent Kd [1]: 28.7 nM
- apparent Kd [2]: 27.9 nM

Sequence: CCGGAAUUACAGGAUAUAGGAGUCGAUAGACACCUAGAAGGGUAGACAUGAGGAUCACCCAUGUGUCCUACCGG
- apparent Kd [1]: 273 nM
- apparent Kd [2]: 182 nM

Sequence: CCGGCUGCUGUGAGGAUAUGCCUGUGGGUCCGCGGGCAGAAGGCACAUGAGGAUCACCCAUGUCCUGCGGUCCC
- apparent Kd [1]: 27.1 nM
- apparent Kd [2]: 28.3 nM

Sequence: CCGGUAAAGGAGGAUAUAGGAGUCGAUAGACACCUAGAAGGCCUGACAUGAGGAUCACCCAUGUGUCCUUCCGG
- apparent Kd [1]: 17.7 nM
- apparent Kd [2]: 76.7 nM

Sequence: CCGUCGCACCAGAAGGCGUGAUCCACUGCGGCACGAGGAUAUGGUACAUGAGGAUCACCCAUGUCGCGAUGGAAAGCAAUCACG
- apparent Kd [3]: 151 nM
- apparent Kd [4]: 24.1 nM

Sequence: CCUAAGGACACAGGAUAUAGCGUGGCGGCUGGACUCCAACGGCGAACGGCGCUAGAAGGGUGACCACAUGAGGAUCACCCAUGU
- apparent Kd [3]: 495 nM
- apparent Kd [4]: 206 nM

Sequence: CCUAAGGACACAGGAUAUAGCGUGGUGGCUGGGCUCCAACGACAAGCGGCGCUAGAAGGGUGACCACAUGAGGAUCACCCAUGU
- apparent Kd [3]: 754 nM
- apparent Kd [4]: 218 nM

Sequence: CCUAUGUGAGGAUAUCACUGGUCUUCUCACUGGAUGAUUAGUGAGAAGGCACAUGAGGAUCACCCAUGUCGGUG
- apparent Kd [1]: 656 nM
- apparent Kd [2]: 451 nM

Sequence: CCUAUGUGAGGAUAUGGUGUUGGCCACAAGGAAAAGCUCCUCCAGAAGGCACAUGAGGAUCACCCAUGUCGUGG
- apparent Kd [1]: 21.5 nM
- apparent Kd [2]: 115 nM

Sequence: CCUCAACAGUAGGAUAUCAUAAAACUAUUGUGAUGAGAAGGACUGACAUGAGGAUCACCCAUGUUAACGUGAUA
- apparent Kd [1]: 19.6 nM
- apparent Kd [2]: 30.5 nM

Sequence: CCUCAACAGUAGGAUAUCAUCAAACUAUUGUGAUGAGAAGGACUGACAUGAGGAUCACCCAUGUUGACGUGAUA
- apparent Kd [1]: 63.4 nM
- apparent Kd [2]: 51.7 nM

Sequence: CCUCAUGGUCGAGGAUAUAUAACGUGGAACGUAAUAGAAGGCGACAUGAGGAUCACCCAUGUAGCGUCCACUGGAGUCGCGCGG
- apparent Kd [1]: 119 nM
- apparent Kd [2]: 62.2 nM

Sequence: CCUCCACAUGAGGAUCACCCAUGUCAGGAUAUCGUGCGCGCGUUUUCGGUCUUUCGCGCGAGAAGGGACGACUG
- apparent Kd [1]: 30.3 nM
- apparent Kd [2]: 30.9 nM

Sequence: CCUCCACAUGAGGAUCACCCAUGUCAGGAUAUCGUGUGCGCGUUUUCGGUCUUUCGUGCGAGAAGGGACGUCUG
- apparent Kd [1]: 36.9 nM
- apparent Kd [2]: 35 nM

Sequence: CCUCCCUGAGGAUAUCCACCCUCAUACAUGAGGAUCACCCAUGUUCAUCCCUGAGUACCCGGAGAAGGCAGAUUUC
- apparent Kd [1]: 168 nM
- apparent Kd [2]: 148 nM

Sequence: CCUCGUUGGGAGGAUAUCCUUUUGGUUGGAGGAGGAGAAGGCUCGACAUGAGGAUCACCCAUGUGGGAUUUCCU
- apparent Kd [1]: 74.8 nM
- apparent Kd [2]: 211 nM

Sequence: CCUCUACAUGAGGAUCACCCAUGUGAGGAUAUCAAAGCCAGAGCGGAUCUCCGGCCCAUGAGAAGGUGCAUGGA
- apparent Kd [1]: 19.8 nM
- apparent Kd [2]: 70.8 nM

Sequence: CCUGCACAUGAGGAUCACCCAUGUCAGGAUAUCUCGCCGUGAAGAGCAACACGGUAUUAGAGAAGGGACACGGG
- apparent Kd [1]: 25.1 nM
- apparent Kd [2]: 23.3 nM

Sequence: CCUGCGGACAAAGGAUAUUGCGGUGGCCGGCUCAGUAAAUCUAGCCAACAUGAGGAUCACCCAUGUAAGAAGGUUGCCGUUGGU
- apparent Kd [1]: 19.1 nM
- apparent Kd [2]: 35.1 nM

Sequence: CCUGGAUCAUGAGGAUAUGGCACCUUAUUGGUGCCAGAAGGCAUGUCUUUUGACAUGAGGAUCACCCAUGUAAUAAAUUCCAGG
- apparent Kd [3]: 933 nM
- apparent Kd [4]: 131 nM

Sequence: CCUUCACAUGAGGAUCACCCAUGUCAGGAUAUCUCAGUGCAUCCACACGGACGCAUCAAGAGAAGGGACAAAAC
- apparent Kd [1]: 46.4 nM
- apparent Kd [2]: 53.6 nM

Sequence: CCUUCAGCGAACGAUACGAAUGGACAUGAGGAUCACCCAUGUAGAAGGACAGGAGAAUAACGGCUGUAGGAUAUACAUUUAGUG
- apparent Kd [1]: 39.9 nM
- apparent Kd [2]: 30 nM

Sequence: CCUUGACAUGAGGAUCACCCAUGUUAGGAUAUAACAUUAGACACUACAGUAUGUAGUGUUAGAAGGGAUAUGGG
- apparent Kd [1]: 22.8 nM
- apparent Kd [2]: 28.5 nM

Sequence: CCUUUGAAGAUCCAAAAUUUCAACAUGAGGAUCACCCAUGUGCAGGAUAUCGUGCCAGUGAUGUACGAGAAGGGCAGACUCUGC
- apparent Kd [1]: 176 nM
- apparent Kd [2]: 177 nM

Sequence: CGAAGAGGAAGUGAAAGGCGGGACAGAAGGGCACCGGGUCAGCGUCACAUGAGGAUCACCCAUGUGCAGGAUAUGUCGACCCAC
- apparent Kd [1]: 6.54 nM
- apparent Kd [2]: 30.4 nM

Sequence: CGAGACCUCACAGGAUAUGCUGGACUUUGUCCAGCAGAAGGGUGAAAACAUGAGGAUCACCCAUGUAUGGUCUCCAAAUUUAAU
- apparent Kd [3]: 176 nM
- apparent Kd [4]: 13.9 nM
